Active and inactive are the calls of the source. Unless noted, the calls are words filed in the database; no cut-off is given here.
What was measured:
Mus musculus [1] = assay: Anticonvulsant activity against maximal electroshock-induced seizures in Swiss albino mouse at 300 mg/kg, ip after 0.5 hrs; type: functional, organism-based; design: dose 300 mg/kg
In short: (§1)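 Mice; compounds given ip at 30, 100 and 300 mg/kg and tested in the maximal electroshock seizure model at 0.5 and 4.0 h after dosing. Read-out is the minimal dose giving protection in half or more of the animals. Absence of activity is judged at the 300 mg/kg maximum.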

Mus musculus [2] = assay: Anticonvulsant activity against subcutaneous pentylenetetrazole-induced seizures in Swiss albino mouse at 300 mg/kg, ip after 4 hrs; type: functional, organism-based; design: dose 300 mg/kg
In short: (§2)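 Mice; subcutaneous pentylenetetrazole seizure screen after ip dosing at 30, 100 and 300 mg/kg, read 0.5 and 4.0 h post-dose. Scored as the lowest dose protecting at least half of the animals. Absence of activity is judged at the 300 mg/kg maximum.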

Mus musculus [3] = assay: Anticonvulsant activity against maximal electroshock-induced seizures in ip dosed Swiss albino mouse assessed as minimum effective dose after 4 hrs; type: functional; details: read-out: MED; in short: as §1
Mus musculus [4] = assay: Neurotoxicity in Swiss albino mouse at 300 mg/kg, ip after 4 hrs; type: toxicity, organism-based; design: dose 300 mg/kg, route intraperitoneal; details: in vivo
In short: (§3)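 Acute neurotoxicity by rotorod test in mice given 30, 100 and 300 mg/kg ip, assessed 0.5 and 4.0 h after dosing. Reported as the minimal dose producing the effect in half or more of the animals. Absence of activity is judged at the 300 mg/kg maximum.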

Mus musculus [5] = assay: Anticonvulsant activity against subcutaneous pentylenetetrazole-induced seizures in Swiss albino mouse at 300 mg/kg, ip after 0.5 hrs; type: functional, organism-based; design: dose 300 mg/kg; in short: as §2
Rattus norvegicus [6] = assay: Anticonvulsant activity against subcutaneous strychnine-induced seizures in Wistar rat at 300 mg/kg, ip after 4 hrs; type: functional, organism-based; design: dose 300 mg/kg
In short: (§4)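 Rats; subcutaneous strychnine-induced seizure model with compounds given intraperitoneally at 30, 100 and 300 mg/kg. Activity is checked at 0.5 h and 4.0 h and recorded as the minimal dose active in at least half of the animals. Absence of activity is judged at the 300 mg/kg maximum.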

Mus musculus [7] = assay: Neurotoxicity in Swiss albino mouse at 300 mg/kg, ip after 0.5 hrs; type: toxicity, organism-based; design: dose 300 mg/kg, route intraperitoneal; details: in vivo; in short: as §3
Rattus norvegicus [8] = assay: Anticonvulsant activity against subcutaneous strychnine-induced seizures in Wistar rat at 300 mg/kg, ip after 0.5 hrs; type: functional, organism-based; design: dose 300 mg/kg; in short: as §4
Rattus norvegicus [9] = assay: Anticonvulsant activity against subcutaneous strychnine-induced seizures in ip dosed Wistar rat assessed as minimum effective dose after 4 hrs; type: functional; details: read-out: MED; in short: as §4
Mus musculus [10] = assay: Anticonvulsant activity against subcutaneous pentylenetetrazole-induced seizures in ip dosed Swiss albino mouse assessed as minimum effective dose after 4 hrs; type: functional; details: read-out: MED; in short: as §2
Mus musculus [11] = assay: Neurotoxicity in ip dosed Swiss albino mouse assessed as minimum dose required to cause toxicity after 4 hrs; type: organism-based; details: in vivo; in short: as §3
Mus musculus [12] = assay: Anticonvulsant activity against maximal electroshock-induced seizures in ip dosed Swiss albino mouse assessed as minimum effective dose after 0.5 hrs; type: functional; details: read-out: MED; in short: as §1
Mus musculus [13] = assay: Anticonvulsant activity against maximal electroshock-induced seizures in Swiss albino mouse at 300 mg/kg, ip after 4 hrs; type: functional, organism-based; design: dose 300 mg/kg; in short: as §1
Mus musculus [14] = assay: Neurotoxicity in ip dosed Swiss albino mouse assessed as minimum dose required to cause toxicity after 0.5 hrs; type: organism-based; details: in vivo; in short: as §3

| Structure (SMILES) | MED (Mus musculus [1]) | MED (Mus musculus [2]) | minimal effective dose (Mus musculus [3]) | Activity (Mus musculus [4]) | MED (Mus musculus [5]) | MED (Rattus norvegicus [6]) | Activity (Mus musculus [7]) | MED (Rattus norvegicus [8]) | minimal effective dose (Rattus norvegicus [9]) | minimal effective dose (Mus musculus [10]) | Activity (Mus musculus [11]) | minimal effective dose (Mus musculus [12]) | MED (Mus musculus [13]) | Activity (Mus musculus [14]) |
| --- | --- | --- | --- | --- | --- | --- | --- | --- | --- | --- | --- | --- | --- | --- |
| Cc1ccc(/C=N\NC(=O)Nc2nnc(COc3ccc4ccccc4c3)o2)cc1 | inactive | inactive | 300 mg/kg | Non-toxic | inactive | inactive | Non-toxic | inactive |  |  |  |  |  |  |
| C/C(=N/NC(=O)Nc1nnc(COc2ccc3ccccc3c2)o1)c1ccc(N)cc1 | inactive |  | 300 mg/kg | Non-toxic | inactive |  | Non-toxic | inactive | 300 mg/kg | 300 mg/kg |  |  |  |  |
| O=C(N/N=C\c1cccc(O)c1)Nc1nnc(COc2ccc3ccccc3c2)o1 | inactive |  | 300 mg/kg |  | inactive | inactive | Non-toxic | inactive |  | 300 mg/kg | 300 mg/kg |  |  |  |
| C/C(=N/NC(=O)Nc1nnc(COc2ccc3ccccc3c2)o1)c1ccc(O)cc1 |  | inactive | 300 mg/kg |  | inactive | inactive | Non-toxic | inactive |  |  | 300 mg/kg | 100 mg/kg |  |  |
| O=C(N/N=C\c1ccccc1)Nc1nnc(COc2ccc3ccccc3c2)o1 | inactive | inactive | 300 mg/kg |  | inactive | inactive | Non-toxic | inactive |  |  | 300 mg/kg |  |  |  |
| COc1ccc(/C=N\NC(=O)Nc2nnc(COc3ccc4ccccc4c3)o2)cc1 | inactive |  |  | Non-toxic | inactive | inactive | Non-toxic | inactive |  | 300 mg/kg |  |  | inactive |  |
| CN(C)c1ccc(/C=N\NC(=O)Nc2nnc(COc3ccc4ccccc4c3)o2)cc1 |  | inactive | 300 mg/kg |  | inactive | inactive | Non-toxic | inactive |  |  | 300 mg/kg | 100 mg/kg |  |  |
| COc1ccc(/C(=N\NC(=O)Nc2nnc(COc3ccc4ccccc4c3)o2)c2ccccc2)cc1 | inactive | inactive | 300 mg/kg |  | inactive | inactive | Non-toxic | inactive |  |  | 300 mg/kg |  |  |  |
| O=C(NN=C(c1ccccc1)c1ccccc1)Nc1nnc(COc2ccc3ccccc3c2)o1 | inactive | inactive | 300 mg/kg | Non-toxic | inactive | inactive |  | inactive |  |  |  |  |  | 300 mg/kg |
| O=C(N/N=C\c1ccc(Cl)cc1)Nc1nnc(COc2ccc3ccccc3c2)o1 | inactive | inactive |  | Non-toxic | inactive | inactive |  | inactive |  |  |  |  | inactive | 300 mg/kg |
| C/C(=N/NC(=O)Nc1nnc(COc2ccc3ccccc3c2)o1)c1ccc(Cl)cc1 | inactive |  |  | Non-toxic | inactive | inactive | Non-toxic | inactive |  | 300 mg/kg |  |  | inactive |  |
| O=C(N/N=C\c1ccc([N+](=O)[O-])cc1)Nc1nnc(COc2ccc3ccccc3c2)o1 |  | inactive |  |  | inactive |  | Non-toxic | inactive | 300 mg/kg |  | 300 mg/kg | 300 mg/kg | inactive |  |
